In data set [1] the target is MC5R. The settings on record: read-out: Ki for MC5R; unlabeled peptide ligands; cited from earlier work.
The target of a further data set is MC1R. As to conditions: read-out: Ki for MC1R, cited from earlier work.
Another data set in a line: in vivo. As to conditions: female, nu/nu, mouse.
The subject of data set [2] is A375/MC1R and A375 xenograft tumors. The experiment in a line: in vivo. The settings on record: female, nu/nu, mouse, 5 nmol/kg.
Details of data set [3]: species or system mouse. As to conditions: mean±s.d. of 10 simulations.
In data set [4] the test system is MC5R. The experiment in a line: Co-injection of MC5R-selective ligand to block kidney uptake of probe. In kind it is in vivo, mouse. As to conditions: 5 nmol/kg MC1RL-800 co-injected with 1 nmol/kg MC5R-selective ligand, 2 h. Summed up: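 Female nu/nu mice (6–8 weeks) carried s.c. xenografts: 1 × 10⁶ A375/MC1R cells in the right flank and parental A375 cells in the left. At 500–800 mm³ tumor volume, mice received 5 nmol/kg MC1R ligand–IRDye800CW i.v. (tail vein, in 100 μL sterile saline) co-injected with 1 nmol/kg MC5R-specific ligand. Fluorescence imaging used mean pre-injection tumor signal subtracted from normalized post-injection ROI intensities.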

Data on three molecules can be found in article PMC3785103 (Molecular pharmaceutics, 2013).

Like-named read-outs stand apart in the source and are kept apart here. [ ]: non-standard residue; d: D form. d2Nal = N[C@H](Cc1ccc2ccccc2c1)C(=O)O; Nle = CCCC[C@H](N)C(=O)O

For orientation: Ki means the dissociation constant of the complex between target and ligand, obtained from inhibition or displacement. On to “4-phenylbutyryl-His-DPhe-Arg-Trp-Gly-Lys(hex-5-ynoyl)-NH2 [unlabeled ligand]”, for which the inhibition constant (Ki) on MC5R [1] is 46 nM; on MC1R (unlabeled peptide ligands), 0.24 nM.
What is called half-life is the time in which the quantity being followed falls by half. `CC1(C)C(=CC=C2CCCC(C=CC3=[N+](CCCCS(=O)(=O)[O-])c4ccc(S(=O)(=O)O)cc4C3(C)C)=C2Oc2ccc(S(=O)(=O)O)cc2)N(CCCCCC(=O)NCCN2C(=O)CC(SCCC(=O)NCCCC[C@H](NC(=O)CNC(=O)[C@H](Cc3c[nH]c4ccccc34)NC(=O)[C@H](CCCNC(=N)N)NC(=O)[C@@H](Cc3ccccc3)NC(=O)[C@H](Cc3c[nH]cn3)NC(=O)CCCc3ccccc3)C(N)=O)C2=O)c2ccc(S(=O)(=O)O)cc21` (stereo partly drawn) [MC1RL-800, 4-phenylbutyryl-His-DPhe-Arg-Trp-Gly-Lys(Mpr-IRDye800CW)-NH2]: the half-life in “in vivo” (5 nmol/kg, half-life (clearance) in the tumor) was 22 h. This molecule had a half-life in the data set “in vivo” (half-life (clearance) in negative tissue) of 16 h. Also, the “half-life (clearance) in the tumor” value in data set [2] is about 22 h. In data set [3], the “Kki, rate of accumulation of ligand in the kidney specific binding compartment” value is reported as 1E-2+6.8E-3 (NU.h)^−1; the “Kko, rate of clearance of ligand from kidney back to the bloodstream” value was 0.96 ± 0.14 h⁻¹; the “Kni, rate of accumulation in non-specific tissue” value is given as 1.8 ± 0.2 (NU.h)^−1; the “Kno, rate of clearance from non-specific tissue” value is 2.3 ± 0.6 h⁻¹. In data set [3], the “Kto, rate of clearance from tumor specific binding compartment” value is on record as 26+12 (h)^−1. For the same molecule, the “Kti, rate of probe accumulation in tumor specific binding compartment” value in data set [3] (fit to 3 nmol/kg ex vivo data) is given as 2.7+1.4 (NU.h)^−1. Further, the “decrease of A375/MC1R tumor signal” value with MC5R [4] stood at 28%. The Ki at MC1R (NIRF dye conjugates) is 0.4 ± 0.1 nM.
“H-YV[Nle]GH[d2Nal]R[dF]DRFG-NH2 [reference compound]”: the inhibitory constant (Ki) is 0.71 nM at MC5R [1] and 5.6 nM at MC1R (unlabeled peptide ligands).
